SENP1 inh = blocks the human SENP1 SUMO protease catalytic domain; recombinant SENP1 catalytic domain, CyPet-SUMO1-YPet FRET cleavage; inhibition, % at 10 µM; actives 0.21% (n = 360,000); AID 624204;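 active means inhibition at least 30% at 10 µM, raw YFP signal under a set limit, fluorescence ratio 0.5 to 1.5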;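 further: 0% = enzyme with DMSO and 100% = no enzyme wells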
Target sequence (Q9P0U3 419-644 limits assumed): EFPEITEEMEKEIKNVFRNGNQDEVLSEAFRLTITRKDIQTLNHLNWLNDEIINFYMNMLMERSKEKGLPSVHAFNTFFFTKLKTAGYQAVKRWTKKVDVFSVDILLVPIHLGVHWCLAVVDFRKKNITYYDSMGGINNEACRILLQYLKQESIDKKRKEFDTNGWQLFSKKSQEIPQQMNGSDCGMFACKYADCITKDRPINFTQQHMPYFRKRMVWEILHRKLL
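Test system: recombinant human SENP1 catalytic domain, His6-tagged / Medium: pH 8 Tris buffer with EDTA, NaCl, BME, BSA, NP40, catalase / Also added: SUMO1 FRET substrate flanked by Cypet and Ypet, 25 nM / Times: 50 min reaction at room temperature / Signal: FRET, CFP and YFP emission / Control set: no-enzyme low control and enzyme-plus-DMSO high control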
EBI2 antag = blocks human EBI2 receptor beta-arrestin signaling. P32249. EBI2 beta-arrestin recruitment, luminescence, 7a,25-OHC stimulated. inhibition, % at 5 µM. actives 0.81% (n = 360,000); in the data active means inhibition above about 38%;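 further: enzyme fragment complementation signal reports receptor beta-arrestin coupling in cells; 0% = agonist plus DMSO wells and 100% = wells without agonist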
Target sequence (P32249 whole entry, looked up, the tested form may be a part): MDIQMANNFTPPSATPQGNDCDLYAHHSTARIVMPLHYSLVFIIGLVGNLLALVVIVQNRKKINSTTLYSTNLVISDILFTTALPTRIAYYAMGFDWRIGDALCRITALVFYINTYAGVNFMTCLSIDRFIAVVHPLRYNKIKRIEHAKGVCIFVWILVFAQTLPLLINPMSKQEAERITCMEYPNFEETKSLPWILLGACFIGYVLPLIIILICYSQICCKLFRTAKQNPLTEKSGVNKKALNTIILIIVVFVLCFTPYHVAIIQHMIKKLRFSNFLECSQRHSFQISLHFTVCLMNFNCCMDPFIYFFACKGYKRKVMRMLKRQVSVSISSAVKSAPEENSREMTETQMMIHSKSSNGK
NR3A LBD binder = modulators (binders) of human NR3A ligand-binding domain; Tm shift relative to glycine control, % at 25 µM; AID 1259313; NR3A LBD differential scanning fluorimetry, Tm shift; 0% = protein alone, 100% = glycine-bound protein; actives 2.5% (n = 340,000);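 active means melting temperature shift of at least 10% of the positive control shift, at one fixed dose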
MPTP inh = blocks calcium-induced mitochondrial swelling; actives 1.4% (n = 360,000); AID 602449; isolated mouse mitochondria, Ca2+ swelling absorbance, 30 min; inhibition, % at 10 µM;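 active means inhibition of 50% or more, scaled per plate between neutral and stimulator controls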;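 further: 0% = DMSO wells given calcium and 100% = 1 mM EGTA wells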
EBI2 conf = EBI2 (human) antagonism, single concentration confirmation; shares compounds with EBI2 antag; EBI2 beta-arrestin luminescence, 7a,25-OHC antagonism; inhibition, % at 5 µM; actives 29% (n = 2,400); AID 651997;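 active means inhibition of at least 50%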
EBI2 ag = counter-screen for EBI2 antagonists: EBI2 agonist activity; shares compounds with EBI2 antag; activation, % at 5 µM; EBI2-expressing cells, agonist mode, luminescence, 60 min; 0% vehicle, 100% 7α,25-dihydroxycholesterol control; 2,400 tested, under 10 active;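 active means activation of at least 50%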
bGal cs = inhibits E. coli beta-galactosidase, counter-screen for EBI2 antagonists | shares compounds with EBI2 antag | purified beta-galactosidase, luminescent Galacton Star, 15 min | inhibition, % at 5 µM | actives 1% (n = 2,400) | AID 652176;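 active means replicate-average signal at least 3 plate SD below neutral wells, shown as high inhibition, flagging enzyme-inhibiting false positives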;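 further: 0% = DMSO wells with enzyme and 100% = wells lacking enzyme; higher means stronger loss of beta-gal luminescence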
Numbers without * were called inactive; . = no result given. The list is not random: actives were taken first. Their share in the collection is about 4.4%.

SMILES	SENP1 inh	EBI2 antag	NR3A LBD binder	MPTP inh	EBI2 conf	EBI2 ag	bGal cs
Cc1ccccc1C(=O)Nc1ccnn1C1CCN(Cc2ccncc2)CC1	-9	8	2	-1	.	.	.
Cc1ccc(NC(=O)CN2C(=O)COc3ccc(S(=O)(=O)N4CCCC4)cc32)c(C)c1	-1	-2	0	0	.	.	.
O=C(CCc1ccccc1)N1CCN(C(=O)CCc2ccccc2)CC1	2	55*	0	0	25	-1	-8
O=c1[nH]c(CN2CCN(S(=O)(=O)c3ccccc3C(F)(F)F)CC2)nc2sc3c(c12)CCCC3	4	59*	-1	-2	31	0	-11
NS(=O)(=O)c1ccc(CCNC(=O)c2cc3ccccc3s2)cc1	0	-4	-8	0	.	.	.
CCCCn1c(N)c(N(CC(C)C)C(=O)c2ccc(OC)c(S(=O)(=O)N3CCOCC3)c2)c(=O)[nH]c1=O	1	13	0	-1	.	.	.
Cc1ccc(S(=O)(=O)N2[C@H](CC(=O)OCc3ccccc3)OC[C@@H]2C)cc1	0	0	.	-1	.	.	.
Cc1nc2sc(C(c3cccc(F)c3)N3CCC(C)CC3)c(O)n2n1 (centres undefined)	2	3	1	-1	.	.	.
Cc1[nH][nH]c(=O)c1C(c1ccccc1[N+](=O)[O-])C(C#N)C#N (centres undefined)	-105	0	-1	0	.	.	.
CCOc1cc(CNc2ccc(Br)cc2)cc(Br)c1OCC(=O)NC(C)(C)C	1	66*	-14	14	7	1	2
Cc1ccc2cc3cc(C(=O)N4CCN(Cc5ccccc5)CC4)sc3nc2c1	0	80*	0	1	53*	0	-17
O=C1CCN(Cc2ccccc2)C=C1c1ccc(Cl)cc1	-1	66*	-4	2	58*	-1	-10
CN(C)CCNC(=O)c1onc(CSc2nc3ccccc3[nH]2)c1C(=O)NCCN(C)C	0	-7	3	0	.	.	.
Cc1ccc(C(C)C)c(OCc2ccc(C(=O)N/N=C/c3ccc(C(=O)O)cc3)cc2)c1	2	40*	1	33	8	0	8
Cc1c(C)n(C)c2ccc(C(=O)N3CCN(c4ccccc4)CC3)cc12	-4	31	-1	1	.	.	.
COc1ccccc1N1CCN(C(=O)c2cc(C3CC3)on2)CC1	-1	-6	0	-2	.	.	.
COc1ccc(/C=N/Nc2nc(Nc3ccccc3)nc(N3CCCC3)n2)cc1	2	11	4	2	.	.	.
O=[N+]([O-])c1ccc(N/N=C/c2cn(-c3ccccc3)nc2-c2ccccc2)cc1	5	44*	41*	13	17	-1	8
OC1CCN(c2c3c(nc4cc(-c5ccc(Cl)cc5)nn24)CCC3)CC1	3	44*	-19	1	40	1	1
CN(CCOc1ccc(Cl)cc1)C(=O)C1CCN(C(=O)c2ccc(Cl)cc2)CC1	-1	74*	-3	0	40	0	4
COc1ccc([C@H]2CC(=O)C=C(c3ccc(SC)cc3)C2)cc1OC	-2	28	3	2	.	.	.
CCS(=O)(=O)N1Cc2ccccc2CC1C(=O)NCCc1c[nH]c2ccccc12 (centres undefined)	-1	44*	-3	0	18	1	2
COc1ccc(NC(=O)N2CCCC(c3nc(-c4ccc(OC)cc4)no3)C2)cc1 (centres undefined)	0	58*	-10	11	30	1	2
COc1cccc(-c2onc3ccc(C4(C)OCCO4)cc23)c1	-47	48*	2	1	11	0	8
CC(C)Nc1nnc(SC(C)C(=O)Nc2ccc(Cl)cn2)s1 (centres undefined)	2	-1	0	-2	.	.	.
SMILES	SENP1 inh	EBI2 antag	NR3A LBD binder	MPTP inh	EBI2 conf	EBI2 ag	bGal cs
NS(=O)(=O)c1ccc(NC(=S)N2CCN(c3ccc(Cl)c(Cl)c3)CC2)cc1	1	-2	7	7	.	.	.
CN(C)C(CNS(=O)(=O)c1cc([N+](=O)[O-])ccc1Cl)c1ccco1 (centres undefined)	-3	-7	1	1	.	.	.
CCC1CCCCN1C(=S)Nc1ccc(OC(F)F)cc1 (centres undefined)	-1	55*	2	2	0	0	2
CCOC(=O)C1(Cc2cccc(OC)c2)CCCN(Cc2cc(OC)c(O)c(OC)c2)C1 (centres undefined)	-2	82*	-5	1	58*	-1	-4
Cc1ccc(Oc2ncc(-c3ccc(Cl)cc3)cn2)cc1	1	90*	2	-3	58*	-1	-9
CCOC(=O)c1ccc(N=c2sc(C(=O)OC)cc(=O)n2-c2ccc(C(=O)OCC)cc2)cc1	3	79*	-2	2	74*	1	7
Cc1ccsc1C1Nc2ccc3ncccc3c2C2=C1C(=O)CC(C)(C)C2 (centres undefined)	-65	94*	-2	-2	76*	0	3
COc1cc(-c2nc3ccc(C)cn3c2NCc2ccccc2)ccc1-c1cccc(Cl)c1	-29	80*	-6	3	66*	1	-5
COc1cccc(NC(=O)C2CCC(CNS(=O)(=O)c3cccs3)CC2)c1 (centres undefined)	1	47*	-2	-1	29	1	-15
CCOC(=O)c1sc(NC(=O)/C=C/c2cnn(CC)c2C)c(C(=O)OCC)c1C	-1	40*	-10	-2	35	1	10
O=C(NCc1ccc(F)cc1)C1CCCN(C(=O)Nc2ccccc2)C1 (centres undefined)	1	50*	0	4	19	0	6
Cc1ccc(OC(C)C(=O)N/N=C/c2ccccn2)cc1 (centres undefined)	0	-5	0	-2	.	.	.
COc1c2c(c3c(c1OC)c(=O)c1ccccc1n3C)OCO2	-30	-11	-1	0	.	.	.
CC(=O)c1c(O)cc(O)cc1CC(=O)O	4	4	-1	4	.	.	.
COc1ccc(N2C(=O)CC(Cc3ccccc3)C2=O)cc1 (centres undefined)	3	-8	-1	1	.	.	.
O=C(NCc1ccc2c(c1)OCO2)C1CCN(S(=O)(=O)c2ccc(Br)s2)CC1	3	44*	0	0	18	-1	-4
O=C(/C=C/c1ccccc1Cl)Nc1ccc(Cl)cn1	0	1	-8	-1	.	.	.
CCc1cc2cc(C(=O)N3CCN(Cc4ccccc4)CC3)sc2s1	-1	97*	6	-1	85*	1	5
O=C1CCCCC(=O)[C@H](OC(=O)c2ccccc2)C[C@H](c2ccccc2)O1	2	11	.	0	.	.	.
CC(CNC(=O)CCC(=O)N1CCOc2ccc(Cl)cc21)c1ccccc1 (centres undefined)	2	4	3	0	.	.	.

Bioassay records: PubChem, Sanford-Burnham Center for Chemical Genomics
